From ChEMBL document CHEMBL4689842, “EUbOPEN Chemogenomics Library wave 1” (2021)

Tested on: HEK-293T
Assay: Multiplex assay against HEK293T;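 as to Population Tubulin-Different-Phenotype (%): share of the cells with healthy nuclei that show this phenotype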
Format: toxicity, cell-based
Conditions: human
In short: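 Cells were classed with CellPathfinder machine-learning gating, first as Hoechst high-intensity objects or normal cells, then (normal cells) as healthy, pyknosed or fragmented nuclei, and finally (pyknosed cells) as mitotic or apoptotic. Staining of live cells at seeding used Hoechst33342, BioTracker Green Microtubule Cytoskeleton Dye, MitoTracker Red and Annexin V Alexa Fluor 680, with imaging on a CQ1 microscope at 37°C and 5% CO2 after compound addition. Tubulin, mitochondrial-mass and membrane-permeability phenotypes are per cents of healthy-nucleus cells.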

[1] = 12 h, 1 µM, compound concentration 1 uM, replicate 1
[2] = 12 h, 1 µM, compound concentration 1 uM, replicate 2
[3] = 12 h, 10 µM, compound concentration 10 uM, replicate 1
[4] = 12 h, 10 µM, compound concentration 10 uM, replicate 2
[5] = 24 h, 1 µM, compound concentration 1 uM, replicate 1
[6] = 24 h, 1 µM, compound concentration 1 uM, replicate 2
[7] = 24 h, 10 µM, compound concentration 10 uM, replicate 1
[8] = 24 h, 10 µM, compound concentration 10 uM, replicate 2
[9] = 48 h, 1 µM, compound concentration 1 uM, replicate 1
[10] = 48 h, 1 µM, compound concentration 1 uM, replicate 2
[11] = 48 h, 10 µM, compound concentration 10 uM, replicate 1
[12] = 48 h, 10 µM, compound concentration 10 uM, replicate 2

Q: Which “Population Apoptotic (%)” value [1] does the source give for `COC(=O)C1=C(C)NC(C)=C(C(=O)OCCCN2CCC(c3ccccc3)(c3ccccc3)CC2)[C@H]1c1cccc([N+](=O)[O-])c1` [NIGULDIPINE] here?
A: Its value is 86%.

Q: What about the “Population Fragmented Nuclei (%)” value [1] of the same compound?
A: The value was 7%.

Q: What about the “Population Healthy Nuclei (%)” value [1] of the same compound?
A: The value was 34%.

Q: What about the “Population Hoechst High Intensity Objects (%)” value [1] of the same compound?
A: Its value is 9%.

Q: And the “Population Membrane Permeable-Phenotype (%)” value [1]?
A: The value was 2%.

Q: And the “Population Mitochondria Different-Phenotype (%)” value [1]?
A: The value was 98%.

Q: And the “Population Mitotic Cells (%)” value [1]?
A: Its value is 13%.

Q: And the “Population Normal (%)” value [1]?
A: Its value is 90%.

Q: And the “Population Pyknosed Nuclei (%)” value [1]?
A: Its value is 58%.

Q: And the “Population Tubulin-Different-Phenotype (%)” value [1]?
A: Its value is 97%.

Q: And the “Total Cell Count” value [1]?
A: Its value is 272.

Q: And the “Population Apoptotic (%)” value [2]?
A: Its value is 91%.

Q: What about the “Population Fragmented Nuclei (%)” value [2] of the same compound?
A: The value was 5%.

Q: What about the “Population Healthy Nuclei (%)” value [2] of the same compound?
A: The value was 32%.

Q: What about the “Population Hoechst High Intensity Objects (%)” value [2] of the same compound?
A: The value was 5%.

Q: What about the “Population Membrane Permeable-Phenotype (%)” value [2] of the same compound?
A: Its value is 1%.

Q: And the “Population Mitochondria Different-Phenotype (%)” value [2]?
A: Its value is 100%.

Q: And the “Population Mitotic Cells (%)” value [2]?
A: Its value is 8%.

Q: And the “Population Normal (%)” value [2]?
A: Its value is 94%.

Q: And the “Population Pyknosed Nuclei (%)” value [2]?
A: The value was 62%.

Q: What about the “Population Tubulin-Different-Phenotype (%)” value [2] of the same compound?
A: The value was 98%.

Q: And the “Total Cell Count” value [2]?
A: Its value is 177.

Q: What about the “Population Apoptotic (%)” value [3] of the same compound?
A: Its value is 81%.

Q: And the “Population Fragmented Nuclei (%)” value [3]?
A: The value was 18%.

Q: And the “Population Healthy Nuclei (%)” value [3]?
A: The value was 2%.

Q: And the “Population Hoechst High Intensity Objects (%)” value [3]?
A: Its value is 15%.

Q: And the “Population Membrane Permeable-Phenotype (%)” value [3]?
A: The value was 0%.

Q: And the “Population Mitochondria Different-Phenotype (%)” value [3]?
A: Its value is 66%.

Q: What about the “Population Mitotic Cells (%)” value [3] of the same compound?
A: The value was 18%.

Q: And the “Population Normal (%)” value [3]?
A: The value was 84%.

Q: What about the “Population Pyknosed Nuclei (%)” value [3] of the same compound?
A: Its value is 79%.

Q: And the “Population Tubulin-Different-Phenotype (%)” value [3]?
A: The value was 66%.

Q: What about the “Total Cell Count” value [3] of the same compound?
A: Its value is 266.

Q: What about the “Population Apoptotic (%)” value [4] of the same compound?
A: The value was 63%.

Q: What about the “Population Fragmented Nuclei (%)” value [4] of the same compound?
A: Its value is 6%.

Q: And the “Population Healthy Nuclei (%)” value [4]?
A: The value was 1%.

Q: What about the “Population Hoechst High Intensity Objects (%)” value [4] of the same compound?
A: Its value is 7%.

Q: And the “Population Membrane Permeable-Phenotype (%)” value [4]?
A: Its value is 66%.

Q: And the “Population Mitochondria Different-Phenotype (%)” value [4]?
A: The value was 0%.

Q: And the “Population Mitotic Cells (%)” value [4]?
A: The value was 36%.

Q: What about the “Population Normal (%)” value [4] of the same compound?
A: The value was 92%.

Q: What about the “Population Pyknosed Nuclei (%)” value [4] of the same compound?
A: Its value is 91%.

Q: And the “Population Tubulin-Different-Phenotype (%)” value [4]?
A: Its value is 33%.

Q: What about the “Total Cell Count” value [4] of the same compound?
A: The value was 202.

Q: And the “Population Apoptotic (%)” value [5]?
A: Its value is 86%.

Q: And the “Population Fragmented Nuclei (%)” value [5]?
A: Its value is 7%.

Q: And the “Population Healthy Nuclei (%)” value [5]?
A: The value was 41%.

Q: What about the “Population Hoechst High Intensity Objects (%)” value [5] of the same compound?
A: Its value is 11%.

Q: What about the “Population Membrane Permeable-Phenotype (%)” value [5] of the same compound?
A: The value was 0%.

Q: And the “Population Mitochondria Different-Phenotype (%)” value [5]?
A: The value was 99%.

Q: And the “Population Mitotic Cells (%)” value [5]?
A: Its value is 13%.

Q: And the “Population Normal (%)” value [5]?
A: Its value is 88%.

Q: What about the “Population Pyknosed Nuclei (%)” value [5] of the same compound?
A: The value was 50%.

Q: What about the “Population Tubulin-Different-Phenotype (%)” value [5] of the same compound?
A: The value was 97%.

Q: What about the “Total Cell Count” value [5] of the same compound?
A: The value was 293.

Q: What about the “Population Apoptotic (%)” value [6] of the same compound?
A: The value was 95%.

Q: And the “Population Fragmented Nuclei (%)” value [6]?
A: The value was 6%.

Q: And the “Population Healthy Nuclei (%)” value [6]?
A: The value was 44%.

Q: What about the “Population Hoechst High Intensity Objects (%)” value [6] of the same compound?
A: Its value is 3%.

Q: What about the “Population Membrane Permeable-Phenotype (%)” value [6] of the same compound?
A: The value was 1%.

Q: And the “Population Mitochondria Different-Phenotype (%)” value [6]?
A: The value was 100%.

Q: And the “Population Mitotic Cells (%)” value [6]?
A: The value was 4%.

Q: And the “Population Normal (%)” value [6]?
A: The value was 96%.

Q: And the “Population Pyknosed Nuclei (%)” value [6]?
A: The value was 49%.

Q: What about the “Population Tubulin-Different-Phenotype (%)” value [6] of the same compound?
A: The value was 98%.

Q: What about the “Total Cell Count” value [6] of the same compound?
A: Its value is 181.

Q: And the “Population Apoptotic (%)” value [7]?
A: The value was 88%.

Q: What about the “Population Fragmented Nuclei (%)” value [7] of the same compound?
A: The value was 20%.

Q: What about the “Population Healthy Nuclei (%)” value [7] of the same compound?
A: Its value is 3%.

Q: And the “Population Hoechst High Intensity Objects (%)” value [7]?
A: Its value is 12%.

Q: And the “Population Membrane Permeable-Phenotype (%)” value [7]?
A: Its value is 11%.

Q: What about the “Population Mitochondria Different-Phenotype (%)” value [7] of the same compound?
A: The value was 66%.

Q: What about the “Population Mitotic Cells (%)” value [7] of the same compound?
A: Its value is 11%.

Q: What about the “Population Normal (%)” value [7] of the same compound?
A: Its value is 87%.

Q: And the “Population Pyknosed Nuclei (%)” value [7]?
A: The value was 75%.

Q: And the “Population Tubulin-Different-Phenotype (%)” value [7]?
A: The value was 77%.

Q: What about the “Total Cell Count” value [7] of the same compound?
A: Its value is 263.

Q: What about the “Population Apoptotic (%)” value [8] of the same compound?
A: The value was 79%.

Q: And the “Population Fragmented Nuclei (%)” value [8]?
A: The value was 4%.

Q: What about the “Population Healthy Nuclei (%)” value [8] of the same compound?
A: The value was 1%.

Q: What about the “Population Hoechst High Intensity Objects (%)” value [8] of the same compound?
A: The value was 6%.

Q: What about the “Population Membrane Permeable-Phenotype (%)” value [8] of the same compound?
A: Its value is 50%.

Q: What about the “Population Mitochondria Different-Phenotype (%)” value [8] of the same compound?
A: The value was 0%.

Q: And the “Population Mitotic Cells (%)” value [8]?
A: The value was 20%.

Q: What about the “Population Normal (%)” value [8] of the same compound?
A: The value was 93%.

Q: And the “Population Pyknosed Nuclei (%)” value [8]?
A: The value was 94%.

Q: And the “Population Tubulin-Different-Phenotype (%)” value [8]?
A: Its value is 0%.

Q: What about the “Total Cell Count” value [8] of the same compound?
A: Its value is 202.

Q: What about the “Population Apoptotic (%)” value [9] of the same compound?
A: Its value is 85%.

Q: And the “Population Fragmented Nuclei (%)” value [9]?
A: The value was 9%.

Q: What about the “Population Healthy Nuclei (%)” value [9] of the same compound?
A: The value was 56%.

Q: What about the “Population Hoechst High Intensity Objects (%)” value [9] of the same compound?
A: Its value is 9%.

Q: What about the “Population Membrane Permeable-Phenotype (%)” value [9] of the same compound?
A: Its value is 0%.

Q: And the “Population Mitochondria Different-Phenotype (%)” value [9]?
A: The value was 99%.

Q: And the “Population Mitotic Cells (%)” value [9]?
A: The value was 14%.

Q: What about the “Population Normal (%)” value [9] of the same compound?
A: Its value is 91%.

Q: What about the “Population Pyknosed Nuclei (%)” value [9] of the same compound?
A: The value was 34%.

Q: What about the “Population Tubulin-Different-Phenotype (%)” value [9] of the same compound?
A: The value was 96%.

Q: And the “Total Cell Count” value [9]?
A: The value was 300.

Q: And the “Population Apoptotic (%)” value [10]?
A: Its value is 97%.

Q: And the “Population Fragmented Nuclei (%)” value [10]?
A: The value was 6%.

Q: What about the “Population Healthy Nuclei (%)” value [10] of the same compound?
A: The value was 55%.

Q: What about the “Population Hoechst High Intensity Objects (%)” value [10] of the same compound?
A: Its value is 8%.

Q: And the “Population Mitochondria Different-Phenotype (%)” value [10]?
A: Its value is 98%.

Q: What about the “Population Mitotic Cells (%)” value [10] of the same compound?
A: Its value is 2%.

Q: And the “Population Pyknosed Nuclei (%)” value [10]?
A: The value was 37%.

Q: And the “Population Tubulin-Different-Phenotype (%)” value [10]?
A: Its value is 99%.

Q: And the “Total Cell Count” value [10]?
A: Its value is 203.

Q: And the “Population Fragmented Nuclei (%)” value [11]?
A: Its value is 24%.

Q: And the “Population Healthy Nuclei (%)” value [11]?
A: Its value is 3%.

Q: And the “Population Hoechst High Intensity Objects (%)” value [11]?
A: The value was 14%.

Q: And the “Population Membrane Permeable-Phenotype (%)” value [11]?
A: The value was 22%.

Q: What about the “Population Mitochondria Different-Phenotype (%)” value [11] of the same compound?
A: The value was 66%.

Q: And the “Population Normal (%)” value [11]?
A: Its value is 85%.

Q: And the “Population Pyknosed Nuclei (%)” value [11]?
A: The value was 72%.

Q: And the “Population Tubulin-Different-Phenotype (%)” value [11]?
A: Its value is 55%.

Q: And the “Total Cell Count” value [11]?
A: Its value is 283.

Q: What about the “Population Apoptotic (%)” value [12] of the same compound?
A: Its value is 93%.

Q: What about the “Population Fragmented Nuclei (%)” value [12] of the same compound?
A: Its value is 11%.

Q: What about the “Population Healthy Nuclei (%)” value [12] of the same compound?
A: The value was 6%.

Q: What about the “Population Hoechst High Intensity Objects (%)” value [12] of the same compound?
A: The value was 5%.

Q: What about the “Population Membrane Permeable-Phenotype (%)” value [12] of the same compound?
A: The value was 41%.

Q: And the “Population Mitochondria Different-Phenotype (%)” value [12]?
A: Its value is 75%.

Q: And the “Population Mitotic Cells (%)” value [12]?
A: The value was 6%.

Q: What about the “Population Normal (%)” value [12] of the same compound?
A: Its value is 94%.

Q: What about the “Population Pyknosed Nuclei (%)” value [12] of the same compound?
A: The value was 82%.

Q: What about the “Population Tubulin-Different-Phenotype (%)” value [12] of the same compound?
A: The value was 66%.

Q: What about the “Total Cell Count” value [12] of the same compound?
A: The value was 201.
